# From publication PMC6147618 (Molecules : A Journal of Synthetic Chemistry and Natural …, 2005)
# Assays:
# [1] = system: Caco-2 monolayers; assay: Caco-2 monolayer permeability; type: in vitro ADME; details: Hank's balanced salt solution, 25 mM HEPES pH 7.4, 37°C
# Summary of the method: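 Caco-2 cells were grown in DMEM with 10% foetal bovine serum, 2mM L-glutamine and 1% non-essential amino acids, at 37°C, 95% humidity and 5% CO2, on Transwell polycarbonate inserts. Transport was run in air at 37°C and 95% humidity, in HBSS with 25mM HEPES (pH 7.4). Values are means ± sd of 5 monolayers, or n = 3 for co-incubation experiments.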
# [2] = system: P450; details: cited from earlier work
diffusion across the Caco-2 monolayers [1],SMILES,P450-mediated metabolism ([2]; in the absence of alkylamide 3),effect on P450-mediated metabolism of alkylamide 1 ([2]; alkylamide 3 present together with 1)
non-diffusing,O=C(/C=C/c1ccc(O)c(O)c1)O[C@@H](C(=O)O)[C@@H](OC(=O)/C=C/c1ccc(O)c(O)c1)C(=O)O [cichoric acid],,
,"C/C=C\C=C/CC/C=C/C=C/C(=O)NCC(C)C [compound 1, (2E,4E,8Z,10Z)-N-isobutyldodeca-2,4,8,10-tetraenamide]",rapid metabolism,
rapidly diffuse,"C#CC#CCCCC/C=C/C(=O)NCC(C)C [compound 3, (2E)-N-isobutylundeca-2-ene-8,10-diynamide]",,prevented the rapid metabolism of 1
